Laboratory results published in ChEMBL document CHEMBL1759993, “Synthesis and SAR of novel benzoxaboroles as a new class of β-lactamase inhibitors” (Bioorg Med Chem Lett, 2011).
Active and inactive are the calls of the source. No cut-off for these calls is given here.

Experiments:
Beta-lactamase = Beta-lactamase (Enterobacter cloacae, UniProt P05364); assay: Inhibition of Enterobacter cloacae P99 beta-lactamase AmpC P99 using nitrocefin as substrate after 30 mins by spectrophotometric analysis
Method in brief: (§1)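 Substrate level differed between class A and class C enzymes. Fraction inhibited was taken as the rate with inhibitor over the rate without. IC50 was read from log[inhibitor] dose–response curves.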

[1] = Inhibition of beta-lactamase CTX-M9a using nitrocefin as substrate after 30 mins by spectrophotometric analysis; method in brief: as §1
[2] = Inhibition of beta-lactamase TEM1 using nitrocefin as substrate after 30 mins by spectrophotometric analysis; method in brief: as §1
[3] = Inhibition of beta-lactamase CMY-2 using nitrocefin as substrate after 30 mins by spectrophotometric analysis; method in brief: as §1
[4] = biological target: Beta-lactamase (Enterobacter cloacae) (UniProt P05364); assay: Inhibition of Enterobacter cloacae P99 beta-lactamase AmpC P99 assessed as potentiation of ceftazidime-mediated antibacterial activity at 8 ug/ml
[5] = Inhibition of beta-lactamase CMY-2 expressed in Escherichia coli SYN2549 assessed as potentiation of ceftazidime-mediated antibacterial activity at 8 ug/ml

Beta-lactamase, sequence (P05364 whole entry): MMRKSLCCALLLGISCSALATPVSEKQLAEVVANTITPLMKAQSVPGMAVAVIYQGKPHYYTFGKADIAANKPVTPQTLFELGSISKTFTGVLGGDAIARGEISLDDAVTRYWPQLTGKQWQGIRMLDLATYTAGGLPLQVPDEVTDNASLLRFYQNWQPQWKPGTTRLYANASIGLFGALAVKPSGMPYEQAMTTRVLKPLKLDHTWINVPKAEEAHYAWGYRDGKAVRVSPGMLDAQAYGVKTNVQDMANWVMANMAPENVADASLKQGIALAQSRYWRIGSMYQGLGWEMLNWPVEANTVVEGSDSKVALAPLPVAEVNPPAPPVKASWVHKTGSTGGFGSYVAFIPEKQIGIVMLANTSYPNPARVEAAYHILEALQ
Beta-lactamase (Enterobacter cloacae), sequence (P05364 21-381 limits assumed): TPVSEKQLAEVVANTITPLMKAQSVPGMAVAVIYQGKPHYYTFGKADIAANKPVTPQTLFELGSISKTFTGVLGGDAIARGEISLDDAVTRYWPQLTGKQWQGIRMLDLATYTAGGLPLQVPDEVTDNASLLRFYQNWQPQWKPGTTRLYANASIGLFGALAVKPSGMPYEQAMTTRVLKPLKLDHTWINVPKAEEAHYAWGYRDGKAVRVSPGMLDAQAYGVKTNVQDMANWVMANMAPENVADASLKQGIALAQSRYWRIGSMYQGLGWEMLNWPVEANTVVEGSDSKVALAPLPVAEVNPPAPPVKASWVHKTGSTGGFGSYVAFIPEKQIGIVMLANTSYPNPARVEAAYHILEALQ

| SMILES | Ki (Beta-lactamase) | Ki [1] | Ki [2] | Ki [3] | Activity [4] | Activity [5] |
| --- | --- | --- | --- | --- | --- | --- |
| OB1OCc2ccc(C(O)c3ccccc3)cc21 (stereo unspecified) | 7.28 µM | > 32 µM | > 37 µM | 8.42 µM | – | – |
| [O-][S+](c1ccccc1)c1ccc2c(c1)B(O)OC2 (stereo unspecified) | 58 µM | > 32 µM | 4.87 µM | 59.3 µM | – | – |
| O=C(ONc1ccccc1)c1ccc2c(c1)B(O)OC2 | 16 µM | > 32 µM | > 37 µM | 13.8 µM | – | – |
| O=C(O)c1cnc(Oc2ccc3c(c2)B(O)OC3)cn1 | 0.02 µM | > 32 µM | 20.4 µM | – | Active | Active |
| OB1OCc2ccc(Cc3ccccc3)cc21 | 19.8 µM | > 32 µM | > 37 µM | 25.6 µM | – | – |
| CN(C)Cc1cccc(Oc2ccc3c(c2)B(O)OC3)c1 | 7.72 µM | – | – | – | – | – |
| COc1ccc(Oc2ccc3c(c2)B(O)OC3)cc1 | 6 µM | 14.1 µM | 4.34 µM | > 46 µM | – | – |
| OCc1cccc(Oc2ccc3c(c2)B(O)OC3)c1 | 8.4 µM | 1.92 µM | 1.36 µM | 8.43 µM | – | – |
| OB1OCc2ccc(Oc3ccccc3)cc21 | 0.71 µM | 1.89 µM | 1.02 µM | 1.51 µM | – | – |
| CN(C)Cc1ccc(Oc2ccc3c(c2)B(O)OC3)cc1 | 40.6 µM | – | – | – | – | – |
| OB1OCc2ccc(Oc3cccc(O)c3)cc21 | – | 0.816 µM | – | 3.12 µM | – | – |
| O=C(O)c1cnc(Oc2ccc3c(c2)B(O)OC3)nc1 | 0.08 µM | > 32 µM | 14.7 µM | 0.07 µM | – | – |

The remaining lines, values ahead:

| Ki (Beta-lactamase) | Ki [1] | Ki [2] | Ki [3] | Activity [4] | Activity [5] | SMILES |
| --- | --- | --- | --- | --- | --- | --- |
| 1.44 µM | – | – | – | – | – | O=C(O)c1cccc(Oc2ccc3c(c2)B(O)OC3)c1 |
| 2.75 µM | 0.69 µM | 1.01 µM | 6.09 µM | – | – | Nc1cccc(Oc2ccc3c(c2)B(O)OC3)c1 |
| 1.35 µM | 1.1 µM | 1.4 µM | 2.65 µM | – | – | COc1cccc(Oc2ccc3c(c2)B(O)OC3)c1 |
| 28.5 µM | > 32 µM | 10.6 µM | 46.9 µM | – | – | O=C(c1ccccc1)c1ccc2c(c1)B(O)OC2 |
| 63.2 µM | > 32 µM | 11.2 µM | 108 µM | – | – | O=S(=O)(c1ccccc1)c1ccc2c(c1)B(O)OC2 |
| 9.09 µM | > 32 µM | 1.76 µM | 12.7 µM | – | – | OB1OCc2ccc(Sc3ccccc3)cc21 |
| 4.73 µM | > 32 µM | > 37 µM | 13.8 µM | – | – | OB1OCc2ccc(Nc3ccccc3)cc21 |
| 0.02 µM | – | – | – | – | – | O=C(O)c1ccc(Oc2ccc3c(c2)B(O)OC3)cc1 |
| 3.33 µM | – | – | – | – | – | NCc1cccc(Oc2ccc3c(c2)B(O)OC3)c1 |
| 13.3 µM | – | – | – | – | – | NCc1ccc(Oc2ccc3c(c2)B(O)OC3)cc1 |
| 5.55 µM | > 32 µM | 3.11 µM | – | – | – | CCOC(=O)c1ccc(Oc2ccc3c(c2)B(O)OC3)cc1 |
| 2.27 µM | 8.75 µM | 1.08 µM | 74.5 µM | – | – | OB1OCc2ccc(Oc3cccc(OCc4ccccc4)c3)cc21 |
| 8.73 µM | – | – | – | – | – | Nc1ccc(Oc2ccc3c(c2)B(O)OC3)cc1 |
| 46.6 µM | > 32 µM | > 37 µM | > 138 µM | – | – | O=C(Nc1ccc2c(c1)B(O)OC2)c1ccccc1 |
